ChEMBL document CHEMBL4382210, “Identification of novel benzothiopyranone compounds against Mycobacterium tuberculosis through scaffold morphing from benzothiazinones” (Eur J Med Chem, 2018)
In brackets after ≈: the same amount, converted by molar mass.

Experiments:
[1] = Metabolic stability in CD-1 mouse liver microsomes assessed as parent compound remaining at 1 uM measured after 30 mins in presence of NADPH by LC-MS/MS analysis; type: ADME, Microsome; conditions: read-out: Stability
Method in brief: (§1)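 Male CD-1 mouse or pooled human liver microsomes (1 mg/mL protein), compound at 1 µM, 37 °C. Reaction started with 1 mM NADPH and quenched with cold ACN/MeOH containing internal standard. Parent remaining measured by LC-MS/MS; the 30-min value is normalised to time zero.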

[2] = Metabolic stability in human liver microsomes assessed as parent compound remaining at 1 uM measured after 30 mins in presence of NADPH by LC-MS/MS analysis; type: ADME, Microsome; conditions: read-out: Stability; method in brief: as §1
Vero = experiment: Cytotoxicity against African green monkey Vero cells assessed as reduction in cell viability after 48 hrs by MTT assay; type: cell-based; conditions: Chlorocebus sabaeus
Method in brief: (§2)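 Vero or HepG2 cells in RPMI1640 with 10% FBS at 37 °C, 5% CO2, seeded at 4×10^5 cells/mL. Threefold dilutions at 64–0.26 µg/mL final for 48 h. Cells then washed with HBSS, MTT added for 4 h, absorbance read at 492 nm. IC50 taken relative to untreated control.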

[3] = tested on: Mycobacterium tuberculosis; experiment: Antimicrobial activity against Mycobacterium tuberculosis H37Rv after 7 days by MABA; type: functional; conditions: 168 h
Method in brief: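 Strain H37Rv or clinical isolates grown to late log phase in 7H9-ADC-TG, washed, resuspended in PBS, filtered (8 µm) and frozen. On day 7 Tween 80 and alamar blue added, read 16–24 h later (ex 530/em 590). MIC = lowest concentration giving ≥90% fluorescence reduction versus bacterium-only controls.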

[4] = Inhibition of Mycobacterium tuberculosis DprE1 expressed in Escherichia coli BL21(DE3) by fluorescence based assay
Method in brief: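 Buffer: 50 mM Hepes pH 7.5, 100 mM NaCl, 1.5% DMSO, 100 µM Tween-20, 2 µM FAD, 50 µM resazurin. DprE1 (1 µM) with 1 mM FPR at 30 °C across inhibitor concentrations. Resorufin formation followed by fluorescence (ex 530/em 595 nm).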

[5] = Selectivity index, ratio of IC50 for human HepG2 cells to MIC=>90 for Mycobacterium tuberculosis H37Rv; type: toxicity; conditions: read-out: Selectivity Index
HepG2 = experiment: Cytotoxicity against human HepG2 cells assessed as reduction in cell viability after 48 hrs by MTT assay; type: cell-based; conditions: HepG2, 48 h; method in brief: as §2
[6] = Intrinsic clearance in human hepatocytes assessed per million cells at 1 uM incubated up to 120 mins by LC-MS/MS analysis; type: ADME, cell-based, Hepatocyte; conditions: read-out: CLH
Method in brief: (§3)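 Pooled male CD-1 mouse or pooled human hepatocytes at 1 million cells/mL final, compound at 1 µM. Incubated at 37 °C in a CO2 incubator with shaking (~100 rpm). Samples taken at 0, 15, 30, 60, 90 and 120 min and quenched with cold ACN/MeOH containing internal standard. Parent compound remaining measured by LC-MS/MS.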

[7] = Half life in CD-1 mouse hepatocytes assessed per million cells at 1 uM incubated up to 120 mins by LC-MS/MS analysis; type: ADME, cell-based, Hepatocyte; method in brief: as §3
[8] = Half life in human hepatocytes assessed per million cells at 1 uM incubated up to 120 mins by LC-MS/MS analysis; type: ADME, cell-based, Hepatocyte; method in brief: as §3
[9] = Intrinsic clearance in CD-1 mouse hepatocytes assessed per million cells at 1 uM incubated up to 120 mins by LC-MS/MS analysis; type: ADME, cell-based, Hepatocyte; conditions: read-out: CLH; method in brief: as §3

| Compound | IC50 (Vero) [µg/mL] | MIC90 [3] [µg/mL] | further results |
| --- | --- | --- | --- |
| CC1COC2(CCN(c3cc(=O)c4cc(C(F)(F)F)cc([N+](=O)[O-])c4s3)CC2)O1 (stereo not given) | > 64 | 0.03 (≈ 0.0697 µM) | remaining at 0.5 h, 1 µM [1]: 47.4%; remaining at 0.5 h, 1 µM [2]: 82.8%; IC50 [4]: 0.63 µM |
| O=c1cc(NCc2cccc(F)c2)sc2c([N+](=O)[O-])cc(C(F)(F)F)cc12 | > 64 | 0.118 (≈ 0.296 µM) | – |
| O=c1nc(NC2CCCCC2)oc2c([N+](=O)[O-])cc(C(F)(F)F)cc12 | 5.39 (≈ 15.1 µM) | 0.118 (≈ 0.33 µM) | – |
| O=c1nc(NCc2cccc(F)c2)oc2c([N+](=O)[O-])cc(C(F)(F)F)cc12 | > 64 | > 32 | – |
| COc1ccc(CNc2cc(=O)c3cc(C(F)(F)F)cc([N+](=O)[O-])c3s2)cc1OC | > 64 | 0.902 (≈ 2.05 µM) | – |
| CC1COC2(CCN(c3cc(=O)c4cc(C(F)(F)F)cc([N+](=O)[O-])c4o3)CC2)O1 (stereo not given) | 18.9 (≈ 45.5 µM) | < 0.016 | – |
| O=c1cc(NCc2ccc(F)cc2)sc2c([N+](=O)[O-])cc(C(F)(F)F)cc12 | > 64 | 0.206 (≈ 0.517 µM) | – |
| O=c1nc(NCc2ccc3c(c2)OCCO3)oc2c([N+](=O)[O-])cc(C(F)(F)F)cc12 | 25.3 (≈ 59.7 µM) | 0.03 (≈ 0.0709 µM) | – |
| O=c1cc(N2CCN(Cc3ccccc3)CC2)sc2c([N+](=O)[O-])cc(C(F)(F)F)cc12 | > 64 | 0.03 (≈ 0.0667 µM) | selectivity ratio [5]: > 2130; remaining at 0.5 h, 1 µM [1]: 60.5%; remaining at 0.5 h, 1 µM [2]: 87.6%; IC50 (HepG2): > 64 µg/mL; IC50 [4]: 1.33 µM |
| O=c1nc(Nc2ccccc2)oc2c([N+](=O)[O-])cc(C(F)(F)F)cc12 | 37.9 (≈ 108 µM) | 30.6 (≈ 87.3 µM) | – |
| O=c1cc(N2CCN(c3nccs3)CC2)sc2c([N+](=O)[O-])cc(C(F)(F)F)cc12 | > 64 | 0.054 (≈ 0.122 µM) | – |
| O=c1cc(N2CCN(CC3CCCCC3)CC2)oc2c([N+](=O)[O-])cc(C(F)(F)F)cc12 | 10.6 (≈ 24.1 µM) | 0.116 (≈ 0.264 µM) | – |
| CC1CN(c2cc(=O)c3cc(C(F)(F)F)cc([N+](=O)[O-])c3s2)CCN1Cc1ccccc1 (stereo not given) | > 64 | < 0.016 | remaining at 0.5 h, 1 µM [1]: 54.5%; remaining at 0.5 h, 1 µM [2]: 76.7% |
| CC1COC2(CCN(c3nc(=O)c4cc(C(F)(F)F)cc([N+](=O)[O-])c4o3)CC2)O1 (stereo not given) | 9.21 (≈ 22.2 µM) | < 0.016 | – |
| O=c1cc(NC2CCCCC2)sc2c([N+](=O)[O-])cc(C(F)(F)F)cc12 | > 64 | 1.53 (≈ 4.1 µM) | – |
| CN(Cc1ccc2c(c1)OCCO2)c1cc(=O)c2cc(C(F)(F)F)cc([N+](=O)[O-])c2s1 | > 64 | < 0.016 | remaining at 0.5 h, 1 µM [1]: 6.46%; remaining at 0.5 h, 1 µM [2]: 44.9% |
| O=c1cc(Nc2ccccc2)sc2c([N+](=O)[O-])cc(C(F)(F)F)cc12 | > 64 | > 32 | – |
| CC1CN(c2nc(=O)c3cc(C(F)(F)F)cc([N+](=O)[O-])c3o2)CCN1CC1CCCCC1 (stereo not given) | 10.9 (≈ 23.9 µM) | < 0.016 | – |
| O=c1nc(NCC2CCCCC2)oc2c([N+](=O)[O-])cc(C(F)(F)F)cc12 | 29.7 (≈ 80.1 µM) | 0.05 (≈ 0.135 µM) | – |
| CN(Cc1ccc2c(c1)OCCO2)c1cc(=O)c2cc(C(F)(F)F)cc([N+](=O)[O-])c2o1 | 29.4 (≈ 67.4 µM) | < 0.016 | – |
| O=c1cc(NCC2CCCCC2)sc2c([N+](=O)[O-])cc(C(F)(F)F)cc12 | > 64 | 0.402 (≈ 1.04 µM) | – |

| Compound | IC50 (Vero) [µg/mL] | MIC90 [3] [µg/mL] | further results |
| --- | --- | --- | --- |
| O=c1nc(N2CCN(Cc3ccccc3)CC2)oc2c([N+](=O)[O-])cc(C(F)(F)F)cc12 | 33.5 (≈ 77.1 µM) | 3.93 (≈ 9.05 µM) | – |
| O=c1nc(N2CCN(c3nccs3)CC2)oc2c([N+](=O)[O-])cc(C(F)(F)F)cc12 | – | 4 (≈ 9.36 µM) | – |
| COc1ccc(CN(C)c2cc(=O)c3cc(C(F)(F)F)cc([N+](=O)[O-])c3s2)cc1OC | > 64 | < 0.016 | – |
| COc1ccc(CNc2nc(=O)c3cc(C(F)(F)F)cc([N+](=O)[O-])c3o2)cc1OC | 29.2 (≈ 68.7 µM) | 0.226 (≈ 0.531 µM) | – |
| CN(Cc1ccccc1)c1nc(=O)c2cc(C(F)(F)F)cc([N+](=O)[O-])c2o1 | 3.84 (≈ 10.1 µM) | 0.031 (≈ 0.0817 µM) | – |
| O=c1cc(NCc2ccccc2)sc2c([N+](=O)[O-])cc(C(F)(F)F)cc12 | > 64 | > 32 | – |
| COc1ccc(CN(C)c2nc(=O)c3cc(C(F)(F)F)cc([N+](=O)[O-])c3o2)cc1OC | 9.46 (≈ 21.5 µM) | 0.057 (≈ 0.13 µM) | – |
| O=c1nc(N2CCN(CC3CCCCC3)CC2)oc2c([N+](=O)[O-])cc(C(F)(F)F)cc12 | 52.1 (≈ 118 µM) | 0.159 (≈ 0.361 µM) | – |
| CC1CN(c2cc(=O)c3cc(C(F)(F)F)cc([N+](=O)[O-])c3s2)CCN1CC1CCCCC1 (stereo not given) | > 64 | < 0.016 | remaining at 0.5 h, 1 µM [1]: 59.9%; remaining at 0.5 h, 1 µM [2]: 62.7% |
| O=C1CN(c2cc(=O)c3cc(C(F)(F)F)cc([N+](=O)[O-])c3s2)CCN1CC1CCCCC1 | > 64 | < 0.016 | remaining at 0.5 h, 1 µM [1]: 7.38%; remaining at 0.5 h, 1 µM [2]: 86.6% |
| O=C1CN(c2nc(=O)c3cc(C(F)(F)F)cc([N+](=O)[O-])c3o2)CCN1CC1CCCCC1 | 25.4 (≈ 55.9 µM) | 6.28 (≈ 13.8 µM) | – |
| O=c1nc(NCc2ccc(F)cc2)oc2c([N+](=O)[O-])cc(C(F)(F)F)cc12 | > 64 | 7.22 (≈ 18.8 µM) | – |
| O=c1nc(NCc2ccccc2)oc2c([N+](=O)[O-])cc(C(F)(F)F)cc12 | 25.4 (≈ 69.4 µM) | 30.5 (≈ 83.6 µM) | – |
| O=C1CN(c2cc(=O)c3cc(C(F)(F)F)cc([N+](=O)[O-])c3o2)CCN1CC1CCCCC1 | 9.73 (≈ 21.5 µM) | 0.091 (≈ 0.201 µM) | – |
| CN(Cc1ccccc1)c1cc(=O)c2cc(C(F)(F)F)cc([N+](=O)[O-])c2s1 | > 64 | < 0.016 | remaining at 0.5 h, 1 µM [1]: 13%; remaining at 0.5 h, 1 µM [2]: 11.6% |
| CN(Cc1ccc2c(c1)OCCO2)c1nc(=O)c2cc(C(F)(F)F)cc([N+](=O)[O-])c2o1 | 9.27 (≈ 21.2 µM) | < 0.016 | – |
| CC1CN(c2nc(=O)c3cc(C(F)(F)F)cc([N+](=O)[O-])c3o2)CCN1Cc1ccccc1 (stereo not given) | 15.6 (≈ 34.8 µM) | < 0.016 | – |
| O=c1cc(NCc2ccc3c(c2)OCCO3)sc2c([N+](=O)[O-])cc(C(F)(F)F)cc12 | > 64 | 0.03 (≈ 0.0684 µM) | – |
| C[C@H]1COC2(CCN(c3nc(=O)c4cc(C(F)(F)F)cc([N+](=O)[O-])c4s3)CC2)O1 [BTZ-043] | > 64 | < 0.016 | IC50 [4]: 1.03 µM |
| O=c1nc(N2CCN(CC3CCCCC3)CC2)sc2c([N+](=O)[O-])cc(C(F)(F)F)cc12 [MACOZINONE] | > 64 | < 0.016 | selectivity ratio [5]: > 1190; remaining at 0.5 h, 1 µM [1]: 63.9%; remaining at 0.5 h, 1 µM [2]: 58.7%; hepatocyte CLint at 1 µM [6]: 14.5 µL/min/1e6 cells; half-life at 1 µM [7]: 2.75 h; IC50 (HepG2): 19 µg/mL (≈ 41.6 µM); half-life at 1 µM [8]: 0.797 h; hepatocyte CLint at 1 µM [9]: 4.2 µL/min/1e6 cells; IC50 [4]: 0.2 µM |
| CO[C@H]1/C=C/O[C@@]2(C)Oc3c(C)c(O)c4c(O)c(c(/C=N/N5CCN(C)CC5)c(O)c4c3C2=O)NC(=O)/C(C)=C\C=C\[C@H](C)[C@H](O)[C@@H](C)[C@@H](O)[C@@H](C)[C@H](OC(C)=O)[C@@H]1C [RIFAMPIN] | – | 0.096 (≈ 0.117 µM) | – |
